According to ChEMBL document CHEMBL1152689, “Synthesis, tautomerism, and antimicrobial, anti-HCV, anti-SSPE, antioxidant, and antitumor activities of arylazobenzosuberones” (Bioorg Med Chem, 2009):
≈ marks a conversion by molar mass, not a printed value. Calls of active or inactive are those of the source. The rule behind the calls is not given here.

Experiments:
Hepatitis C virus = experiment: Antiviral activity against HCV by cell based replicon assay; format: functional, Hepacivirus hominis
How it was run: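 HCV replicon cells plated at 1×10^4 per well. Next day incubated at 37 °C with serially diluted compound in DMEM with 2% FBS and 0.5% DMSO. HCV RNA copy number measured by quantitative RT-PCR on total cellular RNA. Each point is the average of five replicates. Cytotoxicity measured by MTS in parallel.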

Measles morbillivirus = experiment: Antiviral activity against Measles virus infected in intracranially dosed hamster assessed as inhibition of subacute sclerosing panencephalitis; format: functional
How it was run: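 Hamsters under ether anesthesia injected intracranially, into the subarachnoid space at 2 mm depth, at 5, 10 and 20 mg/kg/day for 10 days. Four animals per group sacrificed on days 1–20. Brains homogenized in PBS and centrifuged, supernatant deproteinized with ethanol, then MIC in brain tissue determined by HPLC and bioassay.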

[1] = Antioxidant activity assessed as inhibition of peroxynitrite-mediated 3-nitrotyrosine formation by HPLC; format: functional
How it was run: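 Tyrosine and peroxynitrite, each 100 µM, reacted with compound at 0–300 µM in 100 mM phosphate buffer pH 7.4 at 37 °C for 15 min. Peroxynitrite made from acidified H2O2 plus KNO2, quenched with NaOH, and kept on ice no longer than 30 min before use.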

MC-38 = experiment: Antitumor activity against mouse Colon 38 cells implanted in iv dosed C57BL/6 mouse administered as single dose; format: functional, organism-based
How it was run: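 Female C57BL/6 mice, 6 weeks old, given about 30 mg Colon 38 tumor tissue s.c. in the flank. Randomized into groups of n = 5 when tumors reached about 300 mm3 (day 1). Compound in 5% glucose given as a single iv tail-vein dose on day 1; controls received 5% glucose. Tumor volume = (length × width²)/2 and body weight tracked.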

[2] = target: DNA topoisomerase 2-alpha (Mus musculus) (UniProt Q01320); experiment: Inhibition of topoisomerase 2 from mouse P388 cells assessed as relaxation of pBR322 DNA by agarose gel electrophoresis relative to etoposide; format: cell-based
Chain of DNA topoisomerase 2-alpha (Mus musculus) (Q01320 whole entry): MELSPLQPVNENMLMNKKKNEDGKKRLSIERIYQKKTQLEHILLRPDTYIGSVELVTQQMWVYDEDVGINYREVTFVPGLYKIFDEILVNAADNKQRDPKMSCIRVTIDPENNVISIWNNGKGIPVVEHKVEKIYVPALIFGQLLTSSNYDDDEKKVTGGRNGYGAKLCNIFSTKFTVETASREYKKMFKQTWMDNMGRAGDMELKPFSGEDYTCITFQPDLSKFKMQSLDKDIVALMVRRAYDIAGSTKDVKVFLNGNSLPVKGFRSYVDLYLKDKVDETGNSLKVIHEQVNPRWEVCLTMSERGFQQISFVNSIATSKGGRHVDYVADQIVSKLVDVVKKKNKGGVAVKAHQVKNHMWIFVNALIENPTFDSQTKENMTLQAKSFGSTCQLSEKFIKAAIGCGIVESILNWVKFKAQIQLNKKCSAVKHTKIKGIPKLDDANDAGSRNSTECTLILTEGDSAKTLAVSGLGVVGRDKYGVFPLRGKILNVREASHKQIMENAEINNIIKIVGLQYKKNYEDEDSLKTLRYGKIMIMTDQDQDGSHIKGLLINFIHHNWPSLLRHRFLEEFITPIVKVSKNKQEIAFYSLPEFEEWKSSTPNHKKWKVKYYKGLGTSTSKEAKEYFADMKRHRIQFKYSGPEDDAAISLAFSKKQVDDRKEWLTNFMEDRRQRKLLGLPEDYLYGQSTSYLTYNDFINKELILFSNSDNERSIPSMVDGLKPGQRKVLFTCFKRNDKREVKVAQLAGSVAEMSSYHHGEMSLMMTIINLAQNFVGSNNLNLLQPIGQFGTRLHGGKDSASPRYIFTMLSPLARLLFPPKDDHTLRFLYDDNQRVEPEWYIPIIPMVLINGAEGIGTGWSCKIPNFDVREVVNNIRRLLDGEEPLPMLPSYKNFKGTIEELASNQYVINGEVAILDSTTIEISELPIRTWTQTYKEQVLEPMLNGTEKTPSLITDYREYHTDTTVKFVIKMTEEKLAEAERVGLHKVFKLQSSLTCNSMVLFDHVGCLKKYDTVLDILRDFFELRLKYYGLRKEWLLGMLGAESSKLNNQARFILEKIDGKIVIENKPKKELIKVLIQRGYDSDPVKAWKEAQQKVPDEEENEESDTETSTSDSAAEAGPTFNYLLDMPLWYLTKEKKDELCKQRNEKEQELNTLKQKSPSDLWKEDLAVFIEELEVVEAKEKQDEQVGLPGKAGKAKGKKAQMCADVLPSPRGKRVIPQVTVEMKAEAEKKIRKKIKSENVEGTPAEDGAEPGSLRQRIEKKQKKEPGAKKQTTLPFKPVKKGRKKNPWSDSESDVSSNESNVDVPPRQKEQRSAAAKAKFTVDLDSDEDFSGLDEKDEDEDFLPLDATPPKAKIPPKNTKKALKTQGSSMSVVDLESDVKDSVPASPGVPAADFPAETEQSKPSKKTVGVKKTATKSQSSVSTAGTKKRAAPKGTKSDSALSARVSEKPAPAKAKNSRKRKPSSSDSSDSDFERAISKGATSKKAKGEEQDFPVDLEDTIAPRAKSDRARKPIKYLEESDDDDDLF
How it was run: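 Topoisomerase II purified from P388 cells. One unit relaxes 0.125 µg supercoiled pBR322 DNA, incubated with or without inhibitor at 30 °C for 1 h in 50 mM Tris-HCl pH 8.0, 100 mM KCl, 10 mM MgCl2, 0.5 mM DTT, 1 mM ATP and 30 µg/ml BSA. Products run on 0.7% agarose in TBE, stained with ethidium bromide and imaged under UV.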

[3] = target: T1, DNA topoisomerase 1 (Homo sapiens) (UniProt P11387); experiment: Inhibition of topoisomerase 1 relative to etoposide
T1 sequence (whole entry): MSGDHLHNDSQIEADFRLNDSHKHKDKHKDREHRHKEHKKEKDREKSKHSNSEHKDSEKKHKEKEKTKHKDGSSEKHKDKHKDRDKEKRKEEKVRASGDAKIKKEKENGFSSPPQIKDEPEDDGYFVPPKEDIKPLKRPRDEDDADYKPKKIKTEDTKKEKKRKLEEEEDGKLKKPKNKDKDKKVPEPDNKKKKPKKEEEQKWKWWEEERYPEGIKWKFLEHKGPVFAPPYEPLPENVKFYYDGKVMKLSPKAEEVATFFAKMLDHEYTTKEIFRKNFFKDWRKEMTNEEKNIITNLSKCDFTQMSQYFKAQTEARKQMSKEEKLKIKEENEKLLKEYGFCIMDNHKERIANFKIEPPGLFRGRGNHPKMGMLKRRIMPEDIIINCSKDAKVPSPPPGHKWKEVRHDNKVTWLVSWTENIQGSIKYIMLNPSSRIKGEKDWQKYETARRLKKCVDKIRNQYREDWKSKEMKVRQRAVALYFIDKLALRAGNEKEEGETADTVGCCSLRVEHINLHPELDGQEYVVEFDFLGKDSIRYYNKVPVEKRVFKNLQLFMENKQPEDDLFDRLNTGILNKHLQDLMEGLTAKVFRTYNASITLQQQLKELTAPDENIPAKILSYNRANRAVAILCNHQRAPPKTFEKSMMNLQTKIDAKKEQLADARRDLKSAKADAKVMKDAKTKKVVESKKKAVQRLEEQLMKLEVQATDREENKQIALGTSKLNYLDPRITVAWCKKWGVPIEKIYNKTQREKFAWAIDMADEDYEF

[4] = system: Radical scavenging activity; experiment: Antioxidant activity assessed as DPPH free radical scavenging activity by measuring reduction in DPPH absorbance by ELISA relative to untreated control; format: functional; set-up: concentration or dose not given beside the values
How it was run: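 Test compounds dissolved in DMSO, ascorbic acid standard in water, both serially diluted. 10 µl sample added to 90 µl of 100 µM DPPH in methanol and kept in the dark at 37 °C for 30 min. Absorbance read at 515 nm. Blank is DMSO plus DPPH. % reduction = (A_B − A_A)/A_B × 100. Run in triplicate.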

Penicillium italicum [5] = experiment: Antimicrobial activity against Penicillium italicum at 5 ug/mL by agar diffusion method; format: functional; conditions: read-out: IZ
[6] = system: Syncephalastrum racemosum; experiment: Antimicrobial activity against Syncephalastrum racemosum at 5 ug/mL by agar diffusion method; format: functional; conditions: read-out: IZ
Candida albicans [7] = experiment: Antimicrobial activity against Candida albicans at 5 ug/mL by agar diffusion method; format: functional; conditions: read-out: IZ
Staphylococcus aureus [8] = experiment: Antimicrobial activity against Staphylococcus aureus at 5 ug/mL by agar diffusion method; format: functional; conditions: read-out: IZ
Pseudomonas aeruginosa [9] = experiment: Antimicrobial activity against Pseudomonas aeruginosa at 5 ug/mL by agar diffusion method; format: functional; conditions: read-out: IZ
Bacillus subtilis [10] = experiment: Antimicrobial activity against Bacillus subtilis at 5 ug/mL by agar diffusion method; format: functional; conditions: read-out: IZ
Escherichia coli [11] = experiment: Antimicrobial activity against Escherichia coli at 5 ug/mL by agar diffusion method; format: functional; conditions: read-out: IZ
Aspergillus fumigatus [12] = experiment: Antimicrobial activity against Aspergillus fumigatus at 2.5 ug/mL by agar diffusion method; format: functional; conditions: read-out: IZ
Penicillium italicum [13] = experiment: Antimicrobial activity against Penicillium italicum at 2.5 ug/mL by agar diffusion method; format: functional; conditions: read-out: IZ
[14] = system: Syncephalastrum racemosum; experiment: Antimicrobial activity against Syncephalastrum racemosum at 2.5 ug/mL by agar diffusion method; format: functional; conditions: read-out: IZ
Candida albicans [15] = experiment: Antimicrobial activity against Candida albicans at 2.5 ug/mL by agar diffusion method; format: functional; conditions: read-out: IZ
Staphylococcus aureus [16] = experiment: Antimicrobial activity against Staphylococcus aureus at 2.5 ug/mL by agar diffusion method; format: functional; conditions: read-out: IZ
Pseudomonas aeruginosa [17] = experiment: Antimicrobial activity against Pseudomonas aeruginosa at 2.5 ug/mL by agar diffusion method; format: functional; conditions: read-out: IZ
Bacillus subtilis [18] = experiment: Antimicrobial activity against Bacillus subtilis at 2.5 ug/mL by agar diffusion method; format: functional; conditions: read-out: IZ
Escherichia coli [19] = experiment: Antimicrobial activity against Escherichia coli at 2.5 ug/mL by agar diffusion method; format: functional; conditions: read-out: IZ
Aspergillus fumigatus [20] = experiment: Antimicrobial activity against Aspergillus fumigatus at 1.25 ug/mL by agar diffusion method; format: functional; conditions: read-out: IZ
Penicillium italicum [21] = experiment: Antimicrobial activity against Penicillium italicum at 1.25 ug/mL by agar diffusion method; format: functional; conditions: read-out: IZ
[22] = system: Syncephalastrum racemosum; experiment: Antimicrobial activity against Syncephalastrum racemosum at 1.25 ug/mL by agar diffusion method; format: functional; conditions: read-out: IZ
Candida albicans [23] = experiment: Antimicrobial activity against Candida albicans at 1.25 ug/mL by agar diffusion method; format: functional; conditions: read-out: IZ
Staphylococcus aureus [24] = experiment: Antimicrobial activity against Staphylococcus aureus at 1.25 ug/mL by agar diffusion method; format: functional; conditions: read-out: IZ
Pseudomonas aeruginosa [25] = experiment: Antimicrobial activity against Pseudomonas aeruginosa at 1.25 ug/mL by agar diffusion method; format: functional; conditions: read-out: IZ
Bacillus subtilis [26] = experiment: Antimicrobial activity against Bacillus subtilis at 1.25 ug/mL by agar diffusion method; format: functional; conditions: read-out: IZ
Escherichia coli [27] = experiment: Antimicrobial activity against Escherichia coli at 1.25 ug/mL by agar diffusion method; format: functional; conditions: read-out: IZ
Aspergillus fumigatus [28] = experiment: Antimicrobial activity against Aspergillus fumigatus at 5 ug/mL by agar diffusion method; format: functional; conditions: read-out: IZ

MIC (Hepatitis C virus) | MIC (Measles morbillivirus) | IC50 [1] | Ratio [2] | Ratio [3] | SMILES | Activity (MC-38) | Activity [4] | zone of inhibition at 5 µg/mL (Penicillium italicum [5]) | zone of inhibition at 5 µg/mL [6] | zone of inhibition at 5 µg/mL (Candida albicans [7]) | zone of inhibition at 5 µg/mL (Staphylococcus aureus [8]) | zone of inhibition at 5 µg/mL (Pseudomonas aeruginosa [9]) | zone of inhibition at 5 µg/mL (Bacillus subtilis [10]) | zone of inhibition at 5 µg/mL (Escherichia coli [11]) | zone of inhibition at 2.5 µg/mL (Aspergillus fumigatus [12]) | zone of inhibition at 2.5 µg/mL (Penicillium italicum [13]) | zone of inhibition at 2.5 µg/mL [14] | zone of inhibition at 2.5 µg/mL (Candida albicans [15]) | zone of inhibition at 2.5 µg/mL (Staphylococcus aureus [16]) | zone of inhibition at 2.5 µg/mL (Pseudomonas aeruginosa [17]) | further results
1.07 µg/mL (≈ 4.05 µM) | 6.12 µg/mL (≈ 23.2 µM) | 56 µM | 4.4 | 4.3 | O=C1/C(=N/Nc2ccccc2)CCCc2ccccc21 | Active | – | – | – | – | – | – | – | – | – | – | – | – | – | – | –
– | – | – | – | – | O=C1O[C@H]([C@@H](O)CO)C(O)=C1O | – | 79% | – | – | – | – | – | – | – | – | – | – | – | – | – | –
1.03 µg/mL (≈ 3.34 µM) | 6.08 µg/mL (≈ 19.7 µM) | 5.13 µM | 4.6 | 4.4 | O=C1/C(=N/Nc2ccc([N+](=O)[O-])cc2)CCCc2ccccc21 | Active | 82% | 0 mm | 16 mm | 12 mm | 9 mm | 0 mm | 14 mm | 8 mm | 8 mm | 0 mm | 9 mm | 6 mm | 3 mm | 0 mm | zone of inhibition at 2.5 µg/mL (Bacillus subtilis [18]): 8 mm; zone of inhibition at 2.5 µg/mL (Escherichia coli [19]): 0 mm; zone of inhibition at 1.25 µg/mL (Aspergillus fumigatus [20]): 5 mm; zone of inhibition at 1.25 µg/mL (Penicillium italicum [21]): 0 mm; zone of inhibition at 1.25 µg/mL [22]: 4 mm; zone of inhibition at 1.25 µg/mL (Candida albicans [23]): 0 mm; zone of inhibition at 1.25 µg/mL (Staphylococcus aureus [24]): 0 mm; zone of inhibition at 1.25 µg/mL (Pseudomonas aeruginosa [25]): 0 mm; zone of inhibition at 1.25 µg/mL (Bacillus subtilis [26]): 3 mm; zone of inhibition at 1.25 µg/mL (Escherichia coli [27]): 0 mm; zone of inhibition at 5 µg/mL (Aspergillus fumigatus [28]): 18 mm
1 µg/mL (≈ 3.35 µM) | 6 µg/mL (≈ 20.1 µM) | 54.1 µM | 5 | 4.9 | O=C1/C(=N/Nc2cccc(Cl)c2)CCCc2ccccc21 | Active | 84.1% | 0 mm | 16 mm | 15 mm | 12 mm | 0 mm | 17 mm | 9 mm | 8 mm | 0 mm | 9 mm | 11 mm | 9 mm | 0 mm | zone of inhibition at 2.5 µg/mL (Bacillus subtilis [18]): 10 mm; zone of inhibition at 2.5 µg/mL (Escherichia coli [19]): 0 mm; zone of inhibition at 1.25 µg/mL (Aspergillus fumigatus [20]): 6 mm; zone of inhibition at 1.25 µg/mL (Penicillium italicum [21]): 0 mm; zone of inhibition at 1.25 µg/mL [22]: 6 mm; zone of inhibition at 1.25 µg/mL (Candida albicans [23]): 7 mm; zone of inhibition at 1.25 µg/mL (Staphylococcus aureus [24]): 5 mm; zone of inhibition at 1.25 µg/mL (Pseudomonas aeruginosa [25]): 0 mm; zone of inhibition at 1.25 µg/mL (Bacillus subtilis [26]): 7 mm; zone of inhibition at 1.25 µg/mL (Escherichia coli [27]): 0 mm; zone of inhibition at 5 µg/mL (Aspergillus fumigatus [28]): 14 mm
1.01 µg/mL (≈ 3.43 µM) | 6.01 µg/mL (≈ 20.4 µM) | 54.2 µM | 4.9 | 4.8 | COc1ccc(N/N=C2\CCCc3ccccc3C2=O)cc1 | Active | 83.9% | – | – | – | – | – | – | – | – | – | – | – | – | – | –
